Sampled rows, rich in hits. Any-hit rate of the full collection: about 0.98%.
Yeast lifespan up: yeast lifespan extension; S. cerevisiae growth with nicotinamide, OD615; deaD strain in restrictive glucose medium; inhibition of the nicotinamide effect, % at 10 µM; actives 0.68% (n = 130,000);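 active means inhibition above a set limit, placed 3 SD over the median of all compounds, cut at about 26% in these data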;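 further: 0% = nicotinamide-treated wells and 100% = cells grown without nicotinamide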
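Assay system: engineered S. cerevisiae DeaD replicative-lifespan strain, galactose-grown log-phase cells; Buffer or medium: CSMM-D glucose medium, restrictive; Probe or stimulus: nicotinamide 1.5 mM; Compound: single dose 10 µM compound, 0.25% DMSO; Schedule: 4 h preincubation then 48 h treatment at 30 °C; Technique: OD615 measurement.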
S1P3 antagonist: S1P3 (human) receptor antagonism; actives 0.27% (n = 170,000); inhibition, % at 4.98 µM; Q99500; AID 485; CHO S1P3 NFAT-BLA reporter, FRET fluorescence, antagonist mode;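 active means inhibition above the plate cutoff, the mean inhibition of test wells on that plate plus 3 SD, cut at about 28% in these data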;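 further: cells challenged with S1P at its EC80 of 0.8 µM; blue over green emission ratio from cleaved BLA substrate after 4 h stimulation; 0% = S1P-stimulated wells and 100% = unstimulated DMSO-only wells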
Target sequence (Q99500 whole entry, looked up): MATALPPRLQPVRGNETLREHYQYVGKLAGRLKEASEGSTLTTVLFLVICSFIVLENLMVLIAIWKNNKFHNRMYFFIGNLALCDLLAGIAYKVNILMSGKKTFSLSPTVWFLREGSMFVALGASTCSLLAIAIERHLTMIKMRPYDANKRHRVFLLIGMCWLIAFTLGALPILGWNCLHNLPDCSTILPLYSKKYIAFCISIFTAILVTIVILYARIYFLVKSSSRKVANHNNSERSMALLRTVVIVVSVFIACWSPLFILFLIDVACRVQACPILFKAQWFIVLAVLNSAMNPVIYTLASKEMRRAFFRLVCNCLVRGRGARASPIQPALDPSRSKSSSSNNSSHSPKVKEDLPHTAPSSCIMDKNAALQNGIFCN
BB579 growth dn: chemicals that inhibit yeast BB579 growth in restrictive medium (lifespan-shortening candidates) | S. cerevisiae BB579 growth, OD615, 48 h | inhibition, % at 10 µM | actives 0.51% (n = 140,000) | AID 804;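 active means inhibition above a set limit, 3 SD over the mean compound inhibition, cut at about 44% in these data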
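Detection: OD615 turbidity measurement; Material: Saccharomyces cerevisiae DeaD strain BB579, replicative lifespan model yeast; Timing: 48 h exposure, 30 °C; Doses: single 10 µM dose; Medium: CSMM-D restrictive synthetic medium containing dextrose (glucose); Controls: amphotericin B at 10 µg/mL as positive control.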
* hit, by the source's call; x = no result given.

SMILES | Yeast lifespan up | S1P3 antagonist | BB579 growth dn
CC(=O)c1cccc(CN2CCN(C3CCCCC3)C(CCO)C2)c1 (stereo unspecified) | x | 0 | x
CCc1c(C)c(C#N)c2nc3ccccc3n2c1-n1nc(C)cc1C | 11 | 2 | -50
Cc1ccccc1C(C(=O)NC1CCCC1)N(C(=O)CNC(=O)c1ccco1)c1cccnc1 (stereo unspecified) | x | 3 | x
C=CCn1c(SCC(=O)Nc2ccccc2C)nnc1-c1ccncc1 | -7 | 7 | 12
Cc1ccnc(SCc2cc(=O)c(OC(=O)c3ccccc3)co2)n1 | x | -9 | x
O=C(CCSc1nnc(-c2ccncc2)o1)Nc1ccc(Cl)cc1 | -12 | x | 86*
O=c1cc(C(F)(F)F)[nH]c2c(C(F)(F)F)cccc12 | -1 | 2 | 90*
Cc1ccc2nc(-c3ccc(NS(=O)(=O)c4ccc(F)c(F)c4)cc3)sc2c1 | -7 | 3 | 68*
O=C(NNC(=S)NC(=O)C12CC3CC(CC(C3)C1)C2)c1ccncc1 | -3 | x | 74*
CNC(=O)COC(=O)c1cc(=O)[nH]c2ccccc12 | 54* | x | 8
Cc1nnc(SCC(=O)OC2CC(C)CCC2C(C)C)[nH]c1=O (stereo unspecified) | 3 | x | -1
CCOc1ccccc1NC(=O)CCCn1cc([N+](=O)[O-])cn1 | x | 4 | x
COCCCNC1=C(Cl)C(=O)c2ccccc2C1=O | x | -14 | x
CCOC(=S)SCC(=O)N1CCc2cc(OC)c(OC)cc2C1C1C(=O)CC(C)(C)CC1=O (stereo unspecified) | 7 | 5 | -12
Cc1cccc(Nc2nc(-c3ccccn3)cs2)n1 | -25 | 23 | 100*
O=C(COC(=O)CNS(=O)(=O)c1ccc2ccccc2c1)Nc1ccccc1Sc1ccccc1 | 0 | 4 | -31
CCOC(=O)c1sc(-c2ccccc2)cc1NC(=O)CSc1nnnn1C | -7 | 0 | -7
CC(=O)N/N=C(\C)CCc1ccccc1 | x | -10 | x
O=C(CSc1nnc(-c2cccnc2)n1Cc1ccco1)N1c2ccccc2Sc2ccccc21 | -28 | 91* | -30
CCCCCSc1nc2c(c(=O)[nH]c(=O)n2C)n1CCc1ccccc1 | x | 102* | x
CCCn1c(C)cc(/C=C(\C#N)C(=O)OCC(=O)NC(=O)NCC)c1C | -2 | x | -15
CCOC(=O)c1c(C)oc2c1c1c(c3ccccc32)OCN(CCCC(=O)O)C1 | x | 1 | x
Cc1ccc(NC(=O)C2CC(=O)Nc3nc4ccccc4n32)c(C)c1 (stereo unspecified) | x | 7 | x
CCCCn1c(CNC(=O)CCC)nc2ccccc21 | -1 | 15 | 0
Cc1ccc(Oc2nc3ccccc3n3c(C)nnc23)c(C)c1 | 74* | x | -76
SMILES | Yeast lifespan up | S1P3 antagonist | BB579 growth dn
O=C(Nc1ccc(Cl)cc1F)C1CCN(S(=O)(=O)c2cccnc2)CC1 | -20 | x | -49
O=C(NCc1cccnc1)NC1(c2ccccc2)CC1 | 1 | 77* | 26
CCOC(=O)c1c(C)oc2c1c(C=NCC1CCCO1)c(O)c1ccccc12 (stereo unspecified) | 29* | -63 | -62
Cn1ncc(Br)c1C(=O)NC(=S)N1CCN(c2ccccn2)CC1 | 9 | -8 | -51
COc1ccc(Cl)c(NC(=O)Cn2nnc(-c3ccccc3N)n2)c1 | -5 | -12 | -80
CC(C)CCNc1ncnc2c1nnn2Cc1ccccc1Cl | -1 | 2 | -33
COc1cc(OC)cc(-c2nc3ccccc3c(=O)n2OC(=O)c2ccc(Br)cc2)c1 | 71* | 0 | -11
CC1=NN(c2ccccc2)C(=O)C1C(=O)c1ccccc1 (stereo unspecified) | 28* | -4 | -32
Cc1cccc2c1N(CCCOc1ccccc1)C(=O)C2=O | -4 | x | -6
Cc1ccc2[nH]c(=O)c3cc(C(=O)N(C)c4ccc(C)c(C)c4)sc3c2c1 | x | 2 | x
CC1Cc2ccccc2N1C(=O)Cn1c(=O)oc2cc(S(=O)(=O)N3CCCCC3)ccc21 (stereo unspecified) | -2 | 81* | -10
Cc1[nH]nc(-c2ccc(O)cc2O)c1-c1ccc(Cl)cc1 | -33 | 41 | 28
Cc1cccc2c(=O)cc(C)n(CC(=O)N3CCOCC3)c12 | -5 | 5 | -14
O=C(CC(Sc1n[nH]c(-c2ccccc2)n1)c1ccccc1)NCc1ccccc1 (stereo unspecified) | 0 | 6 | -31
O/N=C/c1cc(Br)ccc1OCc1cccc(F)c1 | -7 | x | -22
Cc1cc(C(=O)CN2C(=O)NC3(CCCC3)C2=O)c(C)n1-c1ccc2c(c1)OCO2 | 4 | -18 | 14
CCOc1cccc2cc(-c3nnc(-c4ccccc4)o3)c(=O)oc12 | x | 65* | x
CC(C)OC(=O)c1cccc2c1C(=O)c1ccccc1-2 | x | -3 | x
CCSc1nnc(NC(=O)c2ccc(S(=O)(=O)N(C)C)cc2)s1 | x | -4 | x
c1ccc(-c2nc3c(ccc4ccccc43)[nH]2)nc1 | x | x | 72*
Nc1ccn([C@@H]2O[C@H](CO)[C@@H](O)C2O)c(=O)n1 (stereo partly specified) | x | -1 | x
CCCC(=Nc1ccccc1)C1=C(O)C(C(=O)OC)C(C)(C)CC1=O (stereo unspecified) | 65 | -21 | -42
CCOC(=O)c1c(C)oc2c1c(C=NCc1ccccn1)c(O)c1ccccc12 | 31* | -9 | -59
CN(C)c1ccc(/C=C/c2ccc3ccccc3[n+]2C)cc1 | 2 | 15 | 66*
Cc1ccc(C)c(-c2cc(C(=O)Nc3sc(C)c(C)c3C(N)=O)c3ccccc3n2)c1 | -14 | x | -40
SMILES | Yeast lifespan up | S1P3 antagonist | BB579 growth dn
CCNC(=O)Nc1ccccc1C(=O)OC | x | -14 | x
CC1CCC(C(C)C)C(OC(=O)CSc2n[nH]c(=O)[nH]c2=O)C1 (stereo unspecified) | 48* | -31 | -47
CCOc1ccc(C(C(=O)NC2CCCCC2)N(C(=O)Cc2cccs2)c2ccc(-n3cnnn3)c(OC)c2)cc1 (stereo unspecified) | 0 | -14 | -10
COc1ccc(CCCC(=O)N/N=C\c2cccs2)cc1 | x | -3 | x
CSc1nnc(-c2ccccc2)o1 | -8 | 3 | -42
CCCCCCn1c(NCC)nc2c1c(=O)n(C)c(=O)n2C | -6 | -9 | -11
CCOC(=O)c1cc(-c2ccc(F)cc2)n(CC(=O)NC(C)CC)c1C (stereo unspecified) | x | -12 | x
Cc1cc(C(=O)COC(=O)c2ccc[nH]c2=O)c(C)n1C | 5 | 16 | -9
Cc1cc(C)nc(SCc2cc(=O)c(OC(=O)c3ccc(Br)o3)co2)n1 | 49* | -8 | -42
CC1CCCCN1C(=S)Nc1ccc2nc3n(c(=O)c2c1)CCCCC3 (stereo unspecified) | 56* | -11 | -52
CCSc1nc(O)cc(=O)[nH]1 | x | -4 | x
CC(C)(C)S(=O)(=O)c1ccsc1C(=O)O | 3 | 7 | -13
Cc1nc2ccccn2c1C(=O)CSc1ccccc1Cl | -12 | x | -53
c1ccc2nc(-c3nc4ccccc4o3)ccc2c1 | -20 | -4 | 8
C=CCN1C(=O)C(Cc2ccc(OCC)cc2)S/C1=N\N=C\c1cccs1 (stereo unspecified) | 30* | x | -44
COc1ccc(Nc2ncc3c(n2)CC(c2ccccc2)CC3=O)cc1 (stereo unspecified) | -20 | 53* | -7
O=C(CNS(=O)(=O)c1cccc2nsnc12)NC1CCCCC1 | -2 | x | 0
Cc1sc(NC(=O)CN(Cc2ccccc2)C(=O)C2CC2)c(C(N)=O)c1C | x | 5 | x
CC1(C(=O)NC(=S)NNC(=O)c2ccncc2)CCCCC1 | 10 | 4 | -42
Cc1ccccc1NC(=O)C(=O)NCc1ccccn1 | -22 | x | -10
O=C(NCCOC(=O)c1ccc(C(=O)OCCNC(=O)c2ccccc2)o1)c1ccccc1 | -9 | -19 | -15
CNS(=O)(=O)c1ccc(C)cc1 | -8 | x | -11
